Results published in ChEMBL document CHEMBL1122917, “Vinblastin-23-oyl amino acid derivatives: chemistry, physicochemical data, toxicity, and antitumor activities against P388 and L1210 leukemias” (J Med Chem, 1985).

Key:
Assay type in all cases: functional
Mus musculus [1] = assay: Number of survivors on 60th day at dose 75 mg/kg/day in 10 mice implanted with P388 leukemia cell line
Mus musculus [2] = assay: Percent increase in life span of DBA2 mice after inoculation with L1210 leukemia intravenously at a dose of 75 mg/kg per day; settings: route intravenous
Mus musculus [3] = assay: Number of survivors on 30th day at dose 55 mg/kg/day in 10 mice implanted with P388 leukemia cell line
Mus musculus [4] = assay: Number of survivors on 60th day at dose 50 mg/kg/day in 10 mice implanted with P388 leukemia cell line
Mus musculus [5] = assay: Percent increase in life span of DBA2 mice after inoculation with L1210 leukemia intravenously at a dose of 55 mg/lg per day
Mus musculus [6] = assay: Percent increase in life span of DBA2 mice after inoculation with L1210 leukemia intravenously at a dose of 65 mg/kg per day; settings: route intravenous
Summary of the method: (§1)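 Female DBA2 mice inoculated iv on day 0 with 10^4 L1210 cells; drugs given iv as sulfate salts in physiological saline, mostly once on day 1. %ILS from all deaths and survivors as (T/C × 100) − 100; survivors scored on days 30 and 60.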

Mus musculus [7] = assay: Number of survivors of DBA2 mice on 30th day after inoculation with L1210 leukemia cell line intravenously at a dose of 75 mg/kg/day; 0/10; settings: route intravenous
Mus musculus [8] = assay: Number of survivors on 30th day at dose 80 mg/kg/day in 10 mice implanted with P388 leukemia cell line
Mus musculus [9] = assay: Percent increase in life span of DBA2 mice after inoculation with L1210 leukemia intravenously at a dose of 60 mg/kg per day; settings: route intravenous; summary of the method: as §1
Mus musculus [10] = assay: Number of survivors on 30th day at dose 75 mg/kg/day in 10 mice implanted with P388 leukemia cell line
Mus musculus [11] = assay: Number of survivors on 30th day at dose 60 mg/kg/day in 10 mice implanted with P388 leukemia cell line
Mus musculus [12] = assay: Number of survivors of DBA2 mice on 60th day after inoculation with L1210 leukemia cell line intravenously at a dose of 60 mg/kg/day; 0/10; settings: route intravenous
Mus musculus [13] = assay: Number of survivors on 60th day at dose 55 mg/kg/day in 10 mice implanted with P388 leukemia cell line
Mus musculus [14] = assay: Number of survivors of DBA2 mice on 60th day after inoculation with L1210 leukemia cell line intravenously at a dose of 65 mg/kg/day; 0/10; settings: route intravenous
Mus musculus [15] = assay: Number of survivors of DBA2 mice on 30th day after inoculation with L1210 leukemia cell line intravenously at a dose of 55 mg/kg/day; 0/10; settings: route intravenous
Mus musculus [16] = assay: Number of survivors on 60th day at dose 80 mg/kg/day in 10 mice implanted with P388 leukemia cell line
Mus musculus [17] = assay: Percent increase in life span of DBA2 mice after inoculation with L1210 leukemia intravenously at a dose of 70 mg/kg per day; settings: route intravenous; summary of the method: as §1
Mus musculus [18] = assay: Number of survivors of DBA2 mice on 30th day after inoculation with L1210 leukemia cell line intravenously at a dose of 60 mg/kg/day; 0/10; settings: route intravenous
Mus musculus [19] = assay: Number of survivors of DBA2 mice on 60th day after inoculation with L1210 leukemia cell line intravenously at a dose of 55 mg/kg/day; 0/10; settings: route intravenous
Mus musculus [20] = assay: Number of survivors on 30th day at dose 50 mg/kg/day in 10 mice implanted with P388 leukemia cell line
Mus musculus [21] = assay: Number of survivors of DBA2 mice on 30th day after inoculation with L1210 leukemia cell line intravenously at a dose of 70 mg/kg/day; 0/10; settings: route intravenous
Mus musculus [22] = assay: Percent increase in life span at dose 75 mg/kg/day in 10 mice implanted with P388 leukemia cell line
Mus musculus [23] = assay: Percent increase in life span at dose 50 mg/kg/day in 10 mice implanted with P388 leukemia cell line
Summary of the method: (§2)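 Female DBA2 mice inoculated iv on day 0 with 10^4 P388 cells; single iv treatment on day 1 with drug as sulfate salt in physiological saline. Survival followed; %ILS from all deaths and survivors as (T/C × 100) − 100, maximal MST 30 days; survivors counted on days 30 and 60. Most experiments confirmed three times.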

Mus musculus [24] = assay: Number of survivors on 60th day at dose 60 mg/kg/day in 10 mice implanted with P388 leukemia cell line; summary of the method: as §2
Mus musculus [25] = assay: Number of survivors of DBA2 mice on 60th day after inoculation with L1210 leukemia cell line intraperitoneally at a dose of 70 mg/kg/day; 0/10; settings: route intraperitoneal
Mus musculus [26] = assay: Number of survivors of DBA2 mice on 30th day after inoculation with L1210 leukemia cell line intravenously at a dose of 65 mg/kg/day; 0/10; settings: route intravenous
Mus musculus [27] = assay: Number of survivors of DBA2 mice on 60th day after inoculation with L1210 leukemia cell line intraperitoneally at a dose of 75 mg/kg/day; 0/10; settings: route intraperitoneal
Mus musculus [28] = assay: Percent increase in life span at dose 80 mg/kg/day in 10 mice implanted with P388 leukemia cell line; summary of the method: as §2
Mus musculus [29] = assay: Percent increase in life span at dose 55 mg/kg/day in 10 mice implanted with P388 leukemia cell line; summary of the method: as §2
Mus musculus [30] = assay: Percent increase in life span at dose 60 mg/kg/day in 10 mice implanted with P388 leukemia cell line; summary of the method: as §2

CCOC(=O)[C@H](Cc1ccccc1)NC(=O)[C@@]1(O)[C@H](O)[C@]2(CC)C=CCN3CC[C@@]4(c5cc([C@@]6(C(=O)OC)C[C@H]7C[N@](CCc8c6[nH]c6ccccc86)C[C@](O)(CC)C7)c(OC)cc5N(C)[C@@]14C)[C@@H]32
Survivors (Mus musculus [1]): 0
ILS at 75 mg/kg/day (Mus musculus [2]): 25%
Survivors (Mus musculus [3]): 1
Survivors (Mus musculus [4]): 1
ILS (Mus musculus [5]): 0%
ILS at 65 mg/kg/day (Mus musculus [6]): 3.5%
Survivors (Mus musculus [7]): 0
Survivors (Mus musculus [8]): 0
ILS at 60 mg/kg/day (Mus musculus [9]): 13.9%
Survivors (Mus musculus [10]): 0
Survivors (Mus musculus [11]): 0
Survivors (Mus musculus [12]): 0
Survivors (Mus musculus [13]): 0
Survivors (Mus musculus [14]): 0
Survivors (Mus musculus [15]): 0
Survivors (Mus musculus [16]): 0
ILS at 70 mg/kg/day (Mus musculus [17]): 13%
Survivors (Mus musculus [18]): 0
Survivors (Mus musculus [19]): 0
Survivors (Mus musculus [20]): 1
Survivors (Mus musculus [21]): 0
ILS at 75 mg/kg/day (Mus musculus [22]): 26.6%
ILS at 50 mg/kg/day (Mus musculus [23]): 21.5%
Survivors (Mus musculus [24]): 0
Survivors (Mus musculus [25]): 0
Survivors (Mus musculus [26]): 0
Survivors (Mus musculus [27]): 0
ILS at 80 mg/kg/day (Mus musculus [28]): 41.7%
ILS at 55 mg/kg/day (Mus musculus [29]): 36.4%
ILS at 60 mg/kg/day (Mus musculus [30]): 13.3%
